Laboratory results reported in ChEMBL document CHEMBL1165950, “Design and synthesis of new potent anticancer pyrazoles with high FLT3 kinase inhibitory selectivity” (Bioorg Med Chem, 2010).

Assays:
Assay type in all cases: functional
Malme-3M = assay: Cytotoxicity against human MALME-3M cells assessed as cell growth at 0.001 uM after 48 hrs by sulforhodamine B assay; settings: read-out: Activity
EKVX = assay: Growth inhibition of human EKVX cells after 48 hrs by sulforhodamine B assay; settings: for CC50: read-out: LC50 (the source's name)
Outline: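 NCI five-dose SRB assay in RPMI 1640 with 5% FBS and 2 mM L-glutamine. Cells were preincubated 24 h, then exposed 48 h at 37 °C to five concentrations (10-fold or half-log serial dilutions from DMSO stocks). TCA fixation, SRB staining, and absorbance at 515 nm followed. IC50 was taken where [(Ti−Tz)/(C−Tz)]×100 = 50, with Tz as time-zero cell density.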

OVCAR-4 = assay: Cytotoxicity against human OVCAR4 cells assessed as cell growth at 10 uM; settings: read-out: Activity
Outline: (§1)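 NCI-60 screen: cells grown in RPMI 1640 with 5% FBS and 2 mM L-glutamine, plated at 5000–40,000 cells/well according to doubling time, and preincubated 24 h at 37 °C, 5% CO2. The single 10 µM dose (DMSO stock) was added, then incubated 48 h. Cells were TCA-fixed and stained with 0.4% SRB, read at 515 nm, and growth % calculated against time-zero and control plates.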

HT-29 [1] = assay: Cytotoxicity against human HT-29 cells assessed as cell growth at 10 uM; settings: read-out: Activity
Outline: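 Single-dose NCI-60 screen at 10 µM. Cells were grown in RPMI 1640 with 5% FBS and 2 mM L-glutamine, then treated for 48 h at 37 °C. Protein was measured by SRB staining with absorbance at 515 nm. Percentage growth was recorded, and inhibition percentage was calculated as 100 minus growth percentage.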

SK-MEL-2 = assay: Cytotoxicity against human SK-MEL-2 cells assessed as cell growth at 1 uM after 48 hrs by sulforhodamine B assay; settings: SK-MEL-2, 48 h, read-out: Activity
LOX IMVI = assay: Cytotoxicity against human LOXIMVI cells assessed as cell growth at 10 uM; settings: read-out: Activity; outline: as §1
IGROV-1 = assay: Cytotoxicity against human IGROV1 cells assessed as cell growth at 10 uM after 48 hrs by sulforhodamine B assay; settings: IGROV-1, 48 h, read-out: Activity
HT-29 [2] = assay: Cytotoxicity against human HT-29 cells assessed as cell growth at 1 uM after 48 hrs by sulforhodamine B assay; settings: HT-29, 48 h, read-out: Activity
SK-MEL-5 = assay: Growth inhibition of human SK-MEL-5 cells after 48 hrs by sulforhodamine B assay; settings: SK-MEL-5, 48 h; for CC50: read-out: LC50 (the source's name)
Outline: (§2)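 NCI 60-cell screen, five-dose mode. Cells grown in RPMI 1640 with 5% FBS and 2 mM L-glutamine and plated at 5000-40,000 cells/well according to doubling time. After 24 h preincubation, a Tz plate was TCA-fixed. Five concentrations (10-fold or 1/2 log dilutions) were applied for 48 h at 37 °C. SRB staining read at 515 nm. IC50 taken from [(Ti-Tz)/(C-Tz)]×100 = 50.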

SF-295 = assay: Cytotoxicity against human SF295 cells assessed as cell growth at 0.01 uM after 48 hrs by sulforhodamine B assay; settings: SF-295, 48 h, read-out: Activity
MDA-MB-468 = assay: Cytotoxicity against human MDA-MB-468 cells assessed as cell growth at 0.001 uM after 48 hrs by sulforhodamine B assay; settings: MDA-MB-468, 48 h, read-out: Activity
BT-549 = assay: Cytotoxicity against human BT549 cells assessed as cell growth at 0.001 uM after 48 hrs by sulforhodamine B assay; settings: BT-549, 48 h, read-out: Activity
Outline: (§3)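 NCI-60 five-dose screen. Cells were grown in RPMI 1640 with 5% FBS and 2 mM L-glutamine, plated at 5000–40,000 cells/well and preincubated for 24 h. Time-zero plates were TCA-fixed. DMSO-solubilized drug was added at five concentrations (10-fold or ½-log serial dilutions) for 48 h at 37 °C, 5% CO2. Cells were TCA-fixed, stained with 0.4% SRB and read at 515 nm. Percent growth used time-zero, control and test absorbances.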

SF-539 = assay: Cytotoxicity against human SF539 cells assessed as cell growth at 1 uM after 48 hrs by sulforhodamine B assay; settings: SF-539, 48 h, read-out: Activity
HCT-116 = assay: Cytotoxicity against human HCT116 cells assessed as cell growth at 1 uM after 48 hrs by sulforhodamine B assay; settings: HCT-116, 48 h, read-out: Activity
RXF 393 = assay: Cytotoxicity against human RXF393 cells assessed as cell growth at 10 uM; settings: read-out: Activity; outline: as §1
CAKI-1 = assay: Cytotoxicity against human Caki1 cells assessed as cell growth at 100 nM after 48 hrs by sulforhodamine B assay; settings: CAKI-1, 48 h, read-out: Activity
U-251 [3] = assay: Cytotoxicity against human U251 cells assessed as cell growth at 1 uM after 48 hrs by sulforhodamine B assay; settings: U-251, 48 h, read-out: Activity
UACC-257 = assay: Growth inhibition of human UACC257 cells after 48 hrs by sulforhodamine B assay; settings: UACC-257, 48 h; for CC50: read-out: LC50 (the source's name); outline: as §2
U-251 [4] = assay: Cytotoxicity against human U251 cells assessed as cell growth at 10 uM after 48 hrs by sulforhodamine B assay; settings: U-251, 48 h, read-out: Activity
NCI-H322M [5] = assay: Cytotoxicity against human NCI-H322M cells assessed as cell growth at 100 nM after 48 hrs by sulforhodamine B assay; settings: read-out: Activity
OVCAR-3 = assay: Cytotoxicity against human OVCAR-3 cells assessed as cell growth at 100 nM after 48 hrs by sulforhodamine B assay; settings: OVCAR-3, 48 h, read-out: Activity
SK-OV-3 = assay: Cytotoxicity against human SKOV3 cells assessed as cell growth at 0.001 uM after 48 hrs by sulforhodamine B assay; settings: SK-OV-3, 48 h, read-out: Activity
HCT-15 = assay: Cytotoxicity against human HCT15 cells assessed as cell growth at 0.001 uM after 48 hrs by sulforhodamine B assay; settings: HCT-15, 48 h, read-out: Activity
NCI-H322M [6] = assay: Cytotoxicity against human NCI-H322M cells assessed as cell growth at 0.001 uM after 48 hrs by sulforhodamine B assay; settings: read-out: Activity
A498 = assay: Cytotoxicity against human A498 cells assessed as cell growth at 0.01 uM after 48 hrs by sulforhodamine B assay; settings: A498, 48 h, read-out: Activity; outline: as §3
PC-3 = assay: Growth inhibition of human PC3 cells after 48 hrs by sulforhodamine B assay; settings: PC-3, 48 h; outline: as §2
MDA-MB-435 = assay: Cytotoxicity against human MDA-MB-435 cells assessed as cell growth at 100 nM after 48 hrs by sulforhodamine B assay; settings: MDA-MB-435, 48 h, read-out: Activity
SR = assay: Cytotoxicity against human SR cells assessed as cell growth at 10 uM after 48 hrs by sulforhodamine B assay; settings: read-out: Activity

Row | Structure (SMILES) | growth at 0.001 µM (Malme-3M) [%] | GI50 (EKVX) [µM] | TGI (EKVX) [µM] | CC50 (EKVX) [µM] | growth at 10 µM (OVCAR-4) [%] | growth at 10 µM (HT-29 [1]) [%] | growth at 1 µM (SK-MEL-2) [%] | growth at 10 µM (LOX IMVI) [%] | growth at 10 µM (IGROV-1) [%] | growth at 1 µM (HT-29 [2]) [%] | GI50 (SK-MEL-5) [µM] | TGI (SK-MEL-5) [µM] | CC50 (SK-MEL-5) [µM] | growth at 0.01 µM (SF-295) [%] | growth at 0.001 µM (MDA-MB-468) [%] | growth at 0.001 µM (BT-549) [%] | growth at 1 µM (SF-539) [%] | growth at 1 µM (HCT-116) [%] | growth at 10 µM (RXF 393) [%] | growth at 0.1 µM (CAKI-1) [%] | also measured
1 | COc1cc(C)cc(-c2c(-c3ccnc(-c4ccc(N(C)C)cc4)c3)cnn2CC#N)c1 | 97 | 0.29 | > 100 | > 100 | 26 | -33.3 | 11 | 4.55 | -6 | -51 | 0.0394 | 0.309 | > 100 | 56 | 93 | 93 | 1 | -33 | 23.3 | -21 | growth at 1 µM (U-251 [3]): 6%; GI50 (UACC-257): 0.0359 µM; TGI (UACC-257): > 100 µM; CC50 (UACC-257): > 100 µM; growth at 10 µM (U-251 [4]): 6%; growth at 0.1 µM (NCI-H322M [5]): 20%; growth at 0.1 µM (OVCAR-3): -20%; growth at 0.001 µM (SK-OV-3): 102%; growth at 0.001 µM (HCT-15): 100%; growth at 0.001 µM (NCI-H322M [6]): 97%; growth at 0.01 µM (A498): 40%; GI50 (PC-3): 0.0523 µM; LC50 (concentration giving 50% net cell kill) (PC-3): > 100 µM; TGI (PC-3): > 100 µM; growth at 0.1 µM (MDA-MB-435): -43%; growth at 10 µM (SR): -38%
2 | Cc1cc(O)cc(-c2nn(CC#N)cc2-c2ccnc(-c3ccc(N(C)C)cc3)c2)c1 | 91 | 3.92 | 92.8 | > 100 | 29.9 | 20.5 | 11 | 33.7 | -37 | 24 | 1.99 | 5.75 | 22.9 | 89 | 98 | 96 | -34 | 2 | 64.7 | 85 | growth at 1 µM (U-251 [3]): 8%; GI50 (UACC-257): 4.35 µM; TGI (UACC-257): 35.6 µM; CC50 (UACC-257): > 100 µM; growth at 10 µM (U-251 [4]): -66%; growth at 0.1 µM (NCI-H322M [5]): 93%; growth at 0.1 µM (OVCAR-3): 85%; growth at 0.001 µM (SK-OV-3): 92%; growth at 0.001 µM (HCT-15): 86%; growth at 0.001 µM (NCI-H322M [6]): 94%; growth at 0.01 µM (A498): 80%; GI50 (PC-3): 3.77 µM; LC50 (concentration giving 50% net cell kill) (PC-3): > 100 µM; TGI (PC-3): 47.2 µM; growth at 0.1 µM (MDA-MB-435): 51%; growth at 10 µM (SR): 4%
3 | COc1cc(C)cc(-c2nn(CC#N)cc2-c2ccnc(-c3ccc(N(C)C)cc3)c2)c1 | 88 | 0.696 | > 10 | > 100 | 17.1 | -7.04 | 23 | 5.2 | -6 | -29 | 0.269 | 0.672 | 24 | 94 | 96 | 105 | -35 | -41 | -17.1 | 14 | growth at 1 µM (U-251 [3]): -5%; GI50 (UACC-257): 0.448 µM; TGI (UACC-257): > 100 µM; CC50 (UACC-257): > 100 µM; growth at 10 µM (U-251 [4]): -32%; growth at 0.1 µM (NCI-H322M [5]): 49%; growth at 0.1 µM (OVCAR-3): -51%; growth at 0.001 µM (SK-OV-3): 105%; growth at 0.001 µM (HCT-15): 99%; growth at 0.001 µM (NCI-H322M [6]): 99%; growth at 0.01 µM (A498): 88%; GI50 (PC-3): 0.363 µM; LC50 (concentration giving 50% net cell kill) (PC-3): > 100 µM; TGI (PC-3): > 100 µM; growth at 0.1 µM (MDA-MB-435): -25%; growth at 10 µM (SR): 8%
